Series [1] concerns Nakaseomyces glabratus. Nature of the series: Antifungal activity against voriconazole-resistant Candida glabrata clinical isolate 730 assessed as growth inhibition after 24 to 48 hrs by CLSI microbroth dilution method. The format is functional. In outline:
(§1)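 Microbroth dilution per CLSI M27-A3. Isolates subcultured for purity, incubated at 35 °C; five colonies >1 mm suspended in saline, adjusted to 0.5 × 10³ to 2.5 × 10³ in RPMI 1640 buffered to pH 7.0 with 0.165 M MOPS. Compounds diluted in RPMI to final […]. Read visually after 24 h and 48 h at 35 °C; MIC judged by turbidity against drug-free growth control.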
For orientation: In broth dilution the organism is exposed to a series of concentrations in liquid medium.

A short description of series [2]: Aqueous solubility in PBS buffer at pH 7.0. The format is physicochemical.
Series [3] deals with Nakaseomyces glabratus. Description: Antifungal activity against fluconazole-resistant Candida glabrata isolate 6258 assessed as growth inhibition after 24 to 48 hrs by CLSI microbroth dilution method. The format is functional. In outline: as §1
Series [4] relates to Candida albicans. Description: Antifungal activity against azole-resistant Candida albicans clinical isolate 7.O.A assessed as growth inhibition after 24 to 48 hrs by CLSI microbroth dilution method. The format is functional. In outline:
as §1

Series [5] relates to Nakaseomyces glabratus. Description: Antifungal activity against voriconazole-resistant Candida glabrata clinical isolate 724 assessed as growth inhibition after 24 to 48 hrs by CLSI microbroth dilution method. The format is functional. The essentials: as §1
The test system of series [6] is Candida parapsilosis. Nature of the series: Antifungal activity against anidulafungin-resistant Candida parapsilosis isolate 22019 assessed as growth inhibition after 24 to 48 hrs by CLSI microbroth dilution method. The format is functional. The note with it: Lodderomyces parapsilosis. In outline: as §1
For series [7], the system named is Candida albicans. Nature of the series: Antifungal activity against caspofungin-resistant Candida albicans assessed as growth inhibition after 24 to 48 hrs by CLSI microbroth dilution method.
Series [8] in a line: Cytotoxicity against mouse NIH/3T3 cells assessed as cell viability at 0.5 ug/mL after 24 hrs by MTT assay relative to control. The format is cell-based, NIH3T3. Particulars: read-out: Activity. The essentials: (§2)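 NIH/3T3 fibroblasts kept in DMEM with 10% fetal calf serum, penicillin/streptomycin, 37 °C, 5% CO2. Cells seeded at 2 × 10⁴ cells/mL, grown 24 h, then given compound (DMSO stock diluted in medium, final DMSO <0.1%) for 24 h. MTT at 0.5 mg/mL final added for 4 h, formazan dissolved in DMSO, absorbance read at 540 nm. Triplicate wells, mean ± SD, assay run twice.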
On the technique in general: Formazan colour is commonly taken as a measure of viable cells.

In series [9] the test system is Candida parapsilosis. Nature of the series: Antifungal activity against anidulafungin-resistant Candida parapsilosis ANF8 assessed as growth inhibition after 24 to 48 hrs by CLSI microbroth dilution method. The format is functional. The note with it: Lodderomyces parapsilosis. In outline: as §1
Series [10] in a line: Cytotoxicity against mouse NIH/3T3 cells assessed as cell viability at 31.3 ug/mL after 24 hrs by MTT assay relative to control. The format is cell-based, NIH3T3. Particulars: read-out: Activity. In outline: as §2
Series [11] can be described thus: Cytotoxicity against mouse NIH/3T3 cells assessed as cell viability at 62.5 ug/mL after 24 hrs by MTT assay relative to control. The format is cell-based, NIH3T3. The note with it: read-out: Activity. In outline:
as §2

The subject of series [12] is Candida albicans. Nature of the series: Antifungal activity against fluconazole-resistant Candida albicans clinical isolate 5.O.A assessed as growth inhibition after 24 to 48 hrs by CLSI microbroth dilution method. The format is functional. In outline:
as §1

A short description of series [13]: Cytotoxicity against mouse NIH/3T3 cells assessed as cell viability at 1 ug/mL after 24 hrs by MTT assay relative to control. The format is cell-based, NIH3T3. Particulars: read-out: Activity. The essentials: as §2

In brackets after ≈: the same amount, converted by molar mass.

In the case of `C/C(=N\Nc1nc([C@H](C)N)cs1)c1ccc2c(c1)CCC2`, the minimal inhibitory concentration (MIC) was 8 µg/mL (≈ 26.6 µM) with Nakaseomyces glabratus [1]; 0.125 µg/mL (≈ 0.416 µM) in the series with Nakaseomyces glabratus [3]; more than 16 µg/mL in the series with Candida albicans [4]; 8 µg/mL (≈ 26.6 µM) with Nakaseomyces glabratus [5]; 8 µg/mL (≈ 26.6 µM) with Candida parapsilosis [6]; 16 µg/mL (≈ 53.3 µM) in the series on Candida albicans [7]. The values for the MIC in the series with Candida parapsilosis [9] and in the series on Candida albicans [12] were 0.5 µg/mL (≈ 1.66 µM) and more than 16 µg/mL, respectively. The same molecule displayed a solubility in [2] of 700 µM (≈ 210 µg/mL). Moreover, the viability at 24 h, 0.5 ug/mL in [8] was 93.6%. In addition, in series [10], the viability at 24 h, 31.3 ug/mL amounted to 36.2%. In series [11], the viability at 24 h, 62.5 ug/mL was determined as 32.4%. Also, the viability at 24 h, 1 ug/mL in [13] was found to be 92.6%.
With `C/C(=N\Nc1nc([C@@H](N)Cc2ccccc2)cs1)c1ccc2c(c1)CCC2`, the minimal inhibitory concentration (MIC) in the series on Nakaseomyces glabratus [1], in the series with Nakaseomyces glabratus [3], with Candida albicans [4], with Nakaseomyces glabratus [5], with Candida parapsilosis [6] and in the series on Candida albicans [7] was more than 16 µg/mL each time. In addition, the MIC in the series with Candida parapsilosis [9] and with Candida albicans [12] was more than 16 µg/mL throughout. This molecule gave a solubility in [2] of 150 µM (≈ 56.5 µg/mL).
Take `C/C(=N\Nc1nc([C@@H]2CCCN2)cs1)c1ccc2c(c1)CCC2`: the minimal inhibitory concentration (MIC) with Nakaseomyces glabratus [1] is 16 µg/mL (≈ 49 µM); in the series with Nakaseomyces glabratus [3], more than 16 µg/mL; with Candida albicans [4], more than 16 µg/mL; in the series with Nakaseomyces glabratus [5], more than 16 µg/mL; in the series on Candida parapsilosis [6] it was more than 16 µg/mL; with Candida albicans [7], more than 16 µg/mL. Besides, the MIC with Candida parapsilosis [9] and with Candida albicans [12] was more than 16 µg/mL in each case. In series [2], the concentration in solution (solubility) came to 900 µM (≈ 294 µg/mL).
As for `COc1ccc(O)c(-c2csc(N/N=C(/C)C3CCc4ccccc43)n2)c1` (stereo not given), the MIC in the series on Nakaseomyces glabratus [1] is 16 µg/mL (≈ 42.2 µM); in the series on Nakaseomyces glabratus [3], more than 16 µg/mL; in the series with Candida albicans [4], more than 16 µg/mL; in the series with Nakaseomyces glabratus [5], more than 16 µg/mL; in the series on Candida parapsilosis [6], more than 16 µg/mL; in the series with Candida albicans [7], more than 16 µg/mL. Besides, the MIC in the series on Candida parapsilosis [9] and in the series with Candida albicans [12] was more than 16 µg/mL in each case. For the same molecule, in series [2], the solubility was less than 50 µM.

In general, MIC refers to the smallest concentration in the dilution series that meets the test's criterion for growth inhibition. For orientation: solubility means the concentration that dissolves in the medium under given conditions. A low value points to a poorly soluble substance.

The values above are taken from ChEMBL document CHEMBL2331219, “Synthesis and anti-Candida activity of novel 2-hydrazino-1,3-thiazole derivatives” (Bioorg Med Chem Lett, 2013).
